# Results from ChEMBL document CHEMBL4513216, “Probing the Open Global Health Chemical Diversity Library for Multistage-Active Starting Points for Next-Generation Antimalarials” (ACS Infect Dis, 2020).
# Assay: Toxicity liver stage against HepG2, at 10uM
# Assay type: cell-based
# Parameters: test concentration 10 uM, cell line HepG2-A16-CD81EGFP
# Details: human, HepG2-A16-CD81EGFP cells; read-out: INHIBITION
# Method in brief: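 Uninfected HepG2-A16-CD81EGFP cells, 3 × 10^3 per well, 1536-well, plated on prespotted compound at 10 μM final, parasite-free screening media added to match infected plates; puromycin 10 μM positive, DMSO 0.5% negative; run in parallel with 48 h PbLuc assay at 37 °C, 5% CO2; viability by CellTiter-Glo luminescence, normalized to controls.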
row,SMILES,cytotoxicity at 10 µM
1,c1ccc2c(c1)COC1(CCCC1)N2,10.4%
2,Cc1noc([C@@H]2C[C@H](NC(=O)NC(C)C)CN2C)n1,-10.1%
3,CC(C)CC1CC(=O)Nc2c1cnn2Cc1ccco1 (stereo not drawn),-2.75%
4,O=C(Nc1cccnc1)C1CCCN(c2cc(-n3cccn3)ncn2)C1 (stereo not drawn),-5.36%
5,c1csc(CN2CCC3(CC2)COCCN3CC2CC2)n1,5.53%
6,O=C(NC1CC1)C1CCN(c2nc3nc[nH]c(=O)c3s2)CC1,-6.5%
7,COc1ccc(OC)c(CN2CCCCCC2c2cccs2)c1 (stereo not drawn),-5%
8,Cc1cccc(NC(=O)Cn2ncc(SCC(N)=O)c(Cl)c2=O)c1C,-15.7%
9,CC(C)CN1CCC2(CCN(Cc3ccoc3)CC2)C1=O,7.85%
10,CCn1nc(C)c2c1cnn2CC(=O)NC(C)c1cccc(OC)c1 (stereo not drawn),25.8%
11,CCn1nc(C)c2nc(C(C)C)nc(NCCCn3cccn3)c21,8.71%
12,CCOc1cc(C(=O)N2CCCC2)cc2occc12,8.52%
13,Cc1cc(=O)n(CC(=O)NCC2CCCO2)c(-c2ccc(F)cc2)n1 (stereo not drawn),-10.8%
14,O=C(Cc1ccccc1)NCc1ccc(-c2ccccc2C(=O)O)cn1,-11.5%
15,Cc1ccnc(C2CCN(C(=O)c3cnn(C)c3)CC2)n1,-4.15%
16,CC(=O)N[C@@H]1CN(C(=O)CC2CC2)C[C@H]1O,-7.1%
17,CN1CCCC(CCCc2cccnc2)(C(N)=O)C1 (stereo not drawn),-7.86%
18,Cc1nc(Nc2ccccn2)cc(C2CCCN2Cc2ncc[nH]2)n1 (stereo not drawn),-3.11%
19,CC(C)c1nccn1-c1cccc(C2CCCN(S(=O)(=O)N(C)C)C2)n1 (stereo not drawn),-3.11%
20,O=C(c1cnccn1)N1CCCC(c2cccc(-n3ccnc3)n2)C1 (stereo not drawn),-9.08%
21,O=C(c1ccc(Cl)cc1)N1CCn2c(nn(-c3ccncc3)c2=O)C1,27.5%
22,O=C(C1CCCCC1)N1CCC2(COc3ncccc3S(=O)(=O)N2)C1 (stereo not drawn),11.3%
23,CC(=O)Nc1nccn1Cc1ccccc1Cl,-8.1%

row,SMILES,cytotoxicity at 10 µM
1,O=C(NCc1nnc2n1CCC2)c1cn(-c2ccccc2Br)nn1,3.37%
2,COC(C)c1cccc(NCc2cccs2)c1 (stereo not drawn),-8.94%
3,CS(=O)(=O)N1CCCC(c2nc(-c3ccccc3)c[nH]2)C1 (stereo not drawn),2.44%
4,Cc1nn(C)c(C)c1C1CCCN1Cc1nnc(C2CC2)n1C (stereo not drawn),1.76%
5,COCCCN1Cc2cccc(NC(=O)c3ccccc3Cl)c2C1,-4.34%
6,O=C(c1ccc(-n2cccn2)nc1)N1CCC(c2ccc(O)cc2)CC1,11.7%
7,Cc1ncc(CNC(CCO)C2CCCCC2)s1 (stereo not drawn),-48.7%
8,NC(=O)C(Cc1ccccc1)NS(=O)(=O)Cc1ccccc1F (stereo not drawn),-13%
9,COc1cc(C#N)ccc1OCC(=O)NS(=O)(=O)c1ccccc1,0.165%
10,CCN1CC(COC(=O)c2cc(C)nn2CC)CC1=O (stereo not drawn),-3.37%
11,COc1cc(C)c(S(=O)(=O)CC(=O)N(C)C2CC2)cc1OC,-3.81%
12,Cc1nc(CNc2cccc(Cl)c2Cl)cs1,11.4%
13,COCCOCCNC(=O)c1ccc(N2CCC(C)=N2)cc1,7.42%
14,COc1cc(OC)cc(N2CCC(NC(=O)c3ccc[nH]3)CC2)c1,-4.83%
15,Cn1ccc(C(=O)N2CCOC(c3ccccc3)C2)cc1=O (stereo not drawn),-0.944%
16,COC(=O)CN(CC1CCOC1)C1CC1 (stereo not drawn),-24.3%
17,CC(C)(C)n1ncc2c1CCCC2NCc1ccsc1 (stereo not drawn),3.59%
18,CCCS(=O)(=O)NCc1cccnc1OCc1ccccc1,13%
19,O=C(COc1cccc2c1CCC2=O)NCc1ccccc1Cl,-3.46%
20,CCC(=O)N1CCCC1c1ccsc1 (stereo not drawn),-6.05%
21,N#Cc1cccc(C(=O)NS(=O)(=O)c2ccc(C#N)c(Cl)c2)c1,-3.54%
22,Cc1ncsc1CNCC(C)c1nc2ccccc2o1 (stereo not drawn),4.17%
23,CCN1CCN(c2ccc(C(=O)NC(C)CCOC)cc2)CC1 (stereo not drawn),8.7%

row,SMILES,cytotoxicity at 10 µM
1,CCN1CCN(C(=O)NCc2cccc(-c3cnn(C)c3)c2)CC1,-10%
2,CN1CCN(c2ccccc2NC(=O)c2ccco2)CC1,-5.92%
3,CCN(C)C(=O)CCN(C)Cc1cnc(C)s1,4.04%
4,CN(C(=O)c1ccc(S(=O)(=O)NC(C)(C)C)cc1)C1(C#N)CCC1,3.07%
5,Cc1nc(C)c(CCNc2ccc(S(N)(=O)=O)cc2C#N)s1,-62.2%
6,COc1cccc(CC2CCCN2CCCO)c1 (stereo not drawn),-37.5%
7,CN(CC1CCN(CCO)CC1)CC(O)c1ccc(F)c(F)c1 (stereo not drawn),-51.5%
8,CCc1noc(CN(CC(=O)N2CCCCC2)c2ccc(C)cc2)n1,-3.24%
9,CC1CCCCN1CCNC(=O)NCc1ccc(C#N)cc1F (stereo not drawn),0.616%
10,N#CCSCCCN1CCN(C(=O)C2CCCC2)CC1,5.34%
11,COc1ccc(CN(C)C(=O)CCC(=O)c2cccs2)c(OC)c1OC,-10.7%
12,Cc1cc(N2CCN(C(=O)c3cc(Cl)c[nH]3)CC2)nc(N)n1,-6.28%
13,N#CCSCCCN1CCCN(C(=O)c2ccccc2)CC1,-3.74%
14,COCC(=O)N1CCO[C@H]2[C@H](OC)CC[C@@H]21,6.61%
15,c1ccc(C[C@H]2CN(Cc3nccs3)CC[C@H]2OCC2CC2)cc1,5.27%
16,O=C(CC1CC1)N1CCC2(CC1)CN(c1ncccn1)CCO2,1.49%
17,CCc1ccc(CN2CCN(c3ncc(Cl)cn3)CC2)nc1,8.45%
18,CCc1ccc2nc(NCC(O)CO)cc(C)c2c1 (stereo not drawn),-15.4%
19,CC(C)[C@@H]1CN(Cc2ccsc2)C[C@H]1NS(=O)(=O)N(C)C,-23.5%
20,CN(Cc1ccoc1)C(=O)Cn1ncc(N(C)C)cc1=O,7.68%
21,CN1CCN(c2cc(Sc3cccs3)nc(N)n2)CC1CCO (stereo not drawn),1.31%
22,CNC(=O)C1CCN(c2nccc(CCC(F)(F)F)n2)C1 (stereo not drawn),-11.4%
23,Clc1cccc2c1CCN(Cc1nc(CC3CC3)no1)C2,0.873%

row,SMILES,cytotoxicity at 10 µM
1,CCC(CO)N(Cc1ccsc1)CC1CC1 (stereo not drawn),11.5%
2,CN(Cc1cc2n(n1)CCN(C(=O)[C@H]1CCCO1)C2)Cc1nccs1,7.92%
3,CC(C)c1nnsc1CN1CCc2[nH]nc(-c3ccc(Cl)cc3)c2C1,-10.3%
4,CCN(Cc1cccc2c1OCO2)CC1CCCO1 (stereo not drawn),3.18%
5,COc1ccccc1-n1cc(CN2CCN(C)[C@@H]3CS(=O)(=O)C[C@@H]32)cn1,14.5%
6,CCCc1cc(CN(C)C2CCSCC2)n[nH]1,-20.6%
7,COc1cc2nc(NCCNS(C)(=O)=O)cc(C)c2cc1OC,-1.08%
8,CN1CC2(CCN(C(=O)c3ccc(=O)n(C)c3)CC2)CC1=O,-4.46%
9,CC(C)[C@@H]1CN(C(=O)C2(c3ccccc3)CC2)C[C@H]1C(=O)O,3.61%
10,COCCN1CCC(CN(CC2CCCO2)C(=O)CNC(C)=O)CC1 (stereo not drawn),1.48%
11,CC(C)N1CC2(CCCN(Cc3noc(C4CCCC4)n3)C2)CCC1=O (stereo not drawn),0.00194%
12,O=C(NCc1ccc2c(c1)CCCO2)c1ccc(C2CCNC2)cc1 (stereo not drawn),-11.5%
13,Cc1n[nH]c(C)c1CCc1nc(C2CC2)n[nH]1,-12%
14,Cc1cc(C(=O)N[C@H]2CN(CCC(N)=O)C[C@@H]2C2CC2)sc1C,8.28%
15,CC(C)c1cccc(N2CCCC3(CCC(=O)N(C4CC4)C3)C2)n1 (stereo not drawn),-5.01%
16,Cn1c(CN2CCOCC2)nnc1C1CCN(C(=O)C2CCCC2)CC1,-17.8%
17,CNC(=O)c1ccc(C2CN(C(=O)c3cncs3)CCO2)nc1 (stereo not drawn),-2.7%
18,Nc1cc2c(nn1)CCN(C(=O)CC1CCCCC1)C2,-2.78%
19,CS(=O)(=O)NCCN1CCCC1c1ccc(Cl)cc1 (stereo not drawn),3.6%
20,Cc1ccc(C(=O)N(C2CC2)C2CC(=O)NC2=O)cc1F (stereo not drawn),-7.33%
21,Cc1ccccc1C1(CNC(=O)CCN2C(=O)CCC2=O)CC1,-11.8%
22,c1cnnc(NCC2CN(Cc3ccon3)CCO2)c1 (stereo not drawn),-32.2%
23,c1ccc(-n2cc(CN3CCCC3Cn3cncn3)nn2)cc1 (stereo not drawn),-0.0716%

row,SMILES,cytotoxicity at 10 µM
1,CNS(=O)(=O)c1cccc(CNc2ncccn2)c1,-9.7%
2,O=C(NCCNc1ncccn1)C1CC(=O)N(Cc2ccccn2)C1 (stereo not drawn),-10.4%
3,Cn1ncc2c1CCCC2NCc1cccc(OC2CCCC2)c1 (stereo not drawn),-19.3%
4,COCc1ccccc1C(=O)N(C)Cc1ncc(C)c(OC)c1C,-7.55%
5,O=C(CCOc1ccccc1)N1CCC(Nc2cccnn2)CC1,-9.29%
6,CC(C)NC(=O)C(c1ccccc1)N1CCn2c(nnc2C2CC2)C1 (stereo not drawn),-3.3%
7,Fc1ccc(OCc2noc(CN3CCc4cncnc4C3)n2)cc1,2%
8,CCc1noc(C(C)N2CCC(N3CCCC3)CC2)n1 (stereo not drawn),-7.77%
9,CN(C(=O)c1cc(Cl)c[nH]1)C1CCN(c2ccccn2)CC1,-1.49%
10,CC1CN(CC(=O)NC2CCCC2)CCN1c1ccc2nncn2n1 (stereo not drawn),-1.58%
11,CCc1nc(CN2CCN(C(=O)Cc3c(C)noc3C)CC2)cs1,-0.549%
12,O=C(NC1CC1)[C@H]1CC[C@@H]2[C@@H](CCN2c2ncc(F)cn2)O1,-1.65%
13,Cc1n[nH]cc1CNC1CCN(c2ccccc2)CC1,-52.2%
14,CC(C)Oc1ncnc2c1CCN(Cc1ccco1)CC2,8.49%
15,O=C(C1CCC1)N1C[C@@H]2CN(Cc3ccncc3)C(=O)[C@@H]2C1,-113%
16,CNC(=O)c1cc2c(nc1N(C)C)CCN(c1ncc(F)cn1)CC2,-131%
17,Cc1ccc(C(=O)N2C[C@H](N3CCOCC3)[C@@H]3OCCC[C@@H]32)cn1,-108%
18,O=C([C@@H]1COC[C@H]2CN(C3CCCC3)C[C@H]21)N1CCC(F)CC1,-103%
19,CN1CCN(C=C2N=C(c3cc(-c4ccc(F)cc4)n[nH]3)ON2)CC1,-2.08%
20,CCn1[nH]c(C)c2c(C(F)(F)C(F)(F)F)cc(=O)nc1-2,-9.29%
21,CCN1CCc2c(sc3c2C(=O)NC(C=Cc2ccco2)N3)C1 (stereo not drawn),-1.07%
